Screens as filed in PubChem.
TAAR1 agonist = human TAAR1 agonism | CHO RD-HGA16 TAAR1, Fluo-8 calcium fluorescence; vehicle wells 0%, saturating PEA agonist 100% | AID 624467 | 360,000 compounds, 0.99% hits | activation, % at 3 µM;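 active = activation above the mean activation of all test compounds in the run plus 3 SD, cut at about 38% in these data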
Target sequence (Q96RJ0 whole entry, looked up): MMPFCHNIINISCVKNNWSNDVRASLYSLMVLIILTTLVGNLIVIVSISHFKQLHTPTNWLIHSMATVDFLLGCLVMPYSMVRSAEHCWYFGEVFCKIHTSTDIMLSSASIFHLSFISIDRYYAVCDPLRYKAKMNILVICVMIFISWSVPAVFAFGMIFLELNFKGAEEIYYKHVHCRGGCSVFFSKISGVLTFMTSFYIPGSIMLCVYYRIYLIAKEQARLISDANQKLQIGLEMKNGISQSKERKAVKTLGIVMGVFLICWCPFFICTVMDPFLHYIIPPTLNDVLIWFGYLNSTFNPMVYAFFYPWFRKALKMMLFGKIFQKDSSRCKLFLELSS
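Assay system – CHO-derived RD-HGA16 cells with stable Gα16 and human TAAR1 · Compound dosing – one-point dosing at 3 µM (nominal) · Incubation – 17-24 h seeding, 75 min 37 °C dye, 30 min RT · Measured by – kinetic Fluo-8 calcium fluorescence · Control set – DMSO vehicle as 0%, PEA at EC100 as 100% · Repeats – single well for each compound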
GPR7 antagonist = antagonists of human GPR7 (neuropeptides B/W receptor 1). P48145. GPR7-expressing cells, fluorescence antagonist assay. 290,000 compounds, 1.1% hits. inhibition, % at 4.4 µM; in the data active = inhibition above about 16%, passing the limit was not always enough;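 also: cells stimulated with the agonist NPW; 0% = agonist with vehicle and 100% = vehicle without agonist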
OX1R antag-1 = human HCRTR1 antagonism; O43613; CHO/OX1R cells, Fluo-8 calcium fluorescence, orexin A; inhibition, % at 5 µM; 330,000 compounds, 0.43% hits; AID 434989;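 active = inhibition above its plate's threshold, mean inhibition of all tested compounds on the plate plus 3 SD, cut at about 37% in these data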;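 also: 0% = orexin A challenge wells and 100% = SB-334867-A antagonist wells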
OX1R antag-2 = antagonists of human orexin 1 receptor (OX1R); O43613; inhibition, % at 6.6 µM; 330,000 compounds, 1.8% hits; OX1R-expressing cells, FRET antagonist read-out; in the data active = inhibition mostly above about 38%, no sharp cut-off; inactive = mostly below about 40%;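 also: 0% = agonist challenge alone and 100% = reference antagonist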
CHO parental Ca = signal in parental CHO cells, OX1R antagonist counter-screen; AID 463079; 330,000 compounds, 0.63% hits; parental CHO-K1, ATP-induced calcium, Fluo-8 fluorescence; inhibition, % at 5.6 µM;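 active = inhibition above that plate's mean sample inhibition plus 3 SD, cut at about 26% in these data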;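 also: 0% = ATP-challenged DMSO wells and 100% = DMSO wells without ATP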
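Assay system: parental CHO cells; Read-out basis: percent inhibition of ATP-evoked calcium rise, normalized to controls; Benchmarks: ATP and no-ATP DMSO wells; Compound dosing: single nominal dose of 5.6 µM per compound; Signal: Fluo-8 calcium dye fluorescence; Also added: ATP as calcium-mobilizing challenge; Repeats: singlicate.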
TAAR1 antag = antagonists of human TAAR1. Q96RJ0. CHO RD-HGA16 TAAR1, Fluo-8 calcium fluorescence, antagonist. inhibition, % at 3 µM. 360,000 compounds, 1.5% hits;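 active = inhibition above a per-plate cutoff, the mean inhibition of test compounds on that plate plus 3 SD, cut at about 49% in these data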;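 also: 0% = DMSO plus EC80 beta-PEA response and 100% = DMSO alone without agonist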
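Assay system: CHO-derived RD-HGA16 cells stably expressing human TAAR1 plus Gα16. Timing: 140 s kinetic read after compound, 140 s after agonist. Technique: kinetic Fluo-8 calcium fluorescence measurement. Measure: % inhibition of agonist calcium response.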
nonsel antag count = counter-screen for TAAR1 antagonists: nonselective antagonists; 2,400 compounds, 77% hits; shares compounds with TAAR1 antag; inhibition, % at 3 µM; counterscreen cell line, calcium fluorescence, antagonist mode; AID 651780; in the data active = inhibition above about 22%;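 also: CHO-Ga16 host cells stimulated with ATP at an EC80 level; 0% = agonist EC80 plus vehicle and 100% = vehicle without agonist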
TAAR1 ant conf = human TAAR1 antagonism, confirmed; shares compounds with TAAR1 antag; TAAR1-expressing cells, fluorescence antagonist read-out; inhibition, % at 3 µM; 2,400 compounds, 40% hits; AID 651785; in the data active = inhibition above about 49%;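 also: CHO-Ga16 host cells challenged with agonist PEA near its EC80; 0% = agonist at EC80 plus vehicle and 100% = vehicle with no agonist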
Ga16 nonsel ag = nonselective Ga16 agonist in TAAR1 antagonist counter-screen. AID 651953. activation, % at 3 µM. shares compounds with TAAR1 antag. Ga16-expressing cells, calcium fluorescence, agonist counterscreen. 2,400 compounds, 18% hits; in the data active = activation above about 12%;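 also: 0% = vehicle wells and 100% = saturating stimulus response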
TAAR1 ag counter = counter-screen for human TAAR1 antagonists: TAAR1 agonists | shares compounds with TAAR1 antag | hTAAR1 cell line, fluorescence activation, agonist mode | activation, % at 3 µM | AID 651955 | 2,400 compounds, 2% hits; in the data active = activation above about 37%;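 also: CHO cells stably expressing TAAR1 with calcium dye readout; 0% = DMSO vehicle and 100% = full agonist response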
The depositor's hits bear a star; / = not tested or not shown. An excerpt weighted towards active compounds, which were near 4.6% of everything screened.

SMILES	TAAR1 agonist	GPR7 antagonist	OX1R antag-1	OX1R antag-2	CHO parental Ca	TAAR1 antag	nonsel antag count	TAAR1 ant conf	Ga16 nonsel ag	TAAR1 ag counter
COc1ccc(-c2nc3cccc(C)n3c2NCC2CCCO2)cc1O (configuration not stated)	15	-3	-17	29	2	65*	27*	48	8	8
COc1ccc(CN(Cc2ccccn2)C(=O)CN2C(=O)C(C)Oc3ccccc32)cc1 (configuration not stated)	15	-9	-14	28	-11	52*	29*	49*	11	12
O=C(COc1ccc(-c2ccccc2)cc1)N/N=C/c1cc(O)ccc1Br	-1	-11	-34	19	-20	53*	22*	28	1	0
O=C(Nc1ccc(N2CCCCC2)c(Cl)c1)c1ccc(N2CCOCC2)c([N+](=O)[O-])c1	6	-3	9	14	-12	25	/	/	/	/
O=C(NCCCn1ccnc1)/C(=C/c1ccccc1)NC(=O)c1ccccc1	1	4	-2	15	12	-7	/	/	/	/
COC(=O)c1cc2c(c3c4cc(OC)ccc4n(S(=O)(=O)c4ccc(OC)cc4)c13)C(=O)N(Cc1ccc(C(F)(F)F)cc1)C2	0	/	/	/	/	-26	/	/	/	/
COc1ccc(-c2cc(-c3c(O)c(OC)c4occc4c3OC)[nH]n2)cc1	6	-7	-22	19	-17	7	/	/	/	/
O=C([C@H](Cc1ccccc1)NS(=O)(=O)c1ccc(Cl)cc1)N1CC[C@@]2(O)CCCC[C@H]2C1	26	1	-30	22	-23	56*	24*	46	8	9
COc1cccc(/C=C(/C(=O)OCC(N)=O)c2ccccc2)c1	10	-13	-8	-1	-14	105*	1	-2	2	5
CCc1nc2c(OCc3ccc(F)cc3)cccn2c1N(C)C(=O)CC(C)C	-1	/	/	/	/	-10	/	/	/	/
O=C(Nc1cccc(-c2csc(Nc3ccccc3)n2)c1)c1ccccc1	10	/	-31	55	-12	65*	28*	33	2	0
COc1ccccc1NC(=O)N1CCN(c2ccc(F)cc2)CC1	2	0	-15	26	-15	-15	/	/	/	/
Cc1nc(-c2ccc(S(=O)(=O)Oc3ccccc3Cl)s2)cs1	9	2	9	6	58*	79*	28*	49*	2	3
C=CCn1c(=NC(=O)c2cccc(N3C(=O)CCC3=O)c2)sc2cccc(OC)c21	18	-19	1	46	-11	74*	27*	52*	11	10
Cc1c(C(=O)NC(=S)NCC(C)C)oc2ccccc12	1	-7	-9	12	-9	-14	/	/	/	/
C[C@@H]1CCCCO[C@@H](CN(C)C(=O)Nc2ccc3c(c2)OCO3)[C@@H](C)CN([C@H](C)CO)C(=O)c2cc(NC(=O)Nc3ccc(C(F)(F)F)cc3)ccc2O1	0	/	/	/	/	9	/	/	/	/
CC(C)c1cccc(-c2ccc3c(c2)S(=O)(=O)c2cccc(C(=O)NCc4ccccc4)c2C3=O)c1	7	/	-11	3	-6	61*	36*	47	4	2
CC1CCC(C(C)C)C(OC(=O)COC(=O)c2cccn2C)C1 (configuration not stated)	6	10	-15	15	-12	36	/	/	/	/
COC(=O)C1=C(C)N(C)C(=NCc2ccccc2)NC1c1cccc(Cl)c1 (configuration not stated)	6	/	/	/	/	33	/	/	/	/
